Sampled rows, rich in hits. Any-hit rate of the full collection: about 1.4%.
Tn6 DDE FP – disrupts Tn6 cyclic peptide binding to fibrin D-Dimer-E complex; Fibrin DD(E) TRITC-Tn6 fluorescence polarization displacement; inhibition, % at 8.3 µM; actives 0.21% (n = 370,000); AID 720509;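 active = inhibition above a per-campaign cutoff: mean of compounds within control limits plus 3 SD, cut at about 15% in these data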;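 note: 0% = median of all compound wells on the plate and 100% = blocking peptide control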
Target sequence (P02675 whole entry, looked up): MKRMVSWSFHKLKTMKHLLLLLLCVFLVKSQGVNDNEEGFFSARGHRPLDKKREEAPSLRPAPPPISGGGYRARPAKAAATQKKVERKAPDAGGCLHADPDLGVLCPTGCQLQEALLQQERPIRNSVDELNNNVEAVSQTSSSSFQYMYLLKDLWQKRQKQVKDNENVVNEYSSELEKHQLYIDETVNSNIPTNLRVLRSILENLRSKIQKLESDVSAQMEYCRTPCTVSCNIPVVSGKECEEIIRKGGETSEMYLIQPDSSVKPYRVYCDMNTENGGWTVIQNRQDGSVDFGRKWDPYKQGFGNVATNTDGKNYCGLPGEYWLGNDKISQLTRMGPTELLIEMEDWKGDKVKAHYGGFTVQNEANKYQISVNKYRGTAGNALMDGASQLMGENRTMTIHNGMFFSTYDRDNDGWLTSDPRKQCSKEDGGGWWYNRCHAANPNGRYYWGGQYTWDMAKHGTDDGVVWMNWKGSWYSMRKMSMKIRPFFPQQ
H9c2 TAG inh – reduces triacylglycerol accumulation in H9c2 cells; Nile Red lipid (TAG) fluorescence; cells loaded with 200 µM oleic acid; inhibition, % at 12.5 µM; actives 0.66% (n = 230,000); AID 651582;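 active = pattern-corrected inhibition of lipid staining of at least 50% with the nuclear-stain viability signal not falling by more than 50%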;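 note: 0% = DMSO wells and 100% = triacsin C control wells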
Cardio protect – protects H9c2 cardiomyocytes from peroxide injury | H2O2 injury protection, ATPLite, 2 h | AID 588492 | protection from H2O2 cell death, % at 20 µM | actives 0.63% (n = 360,000);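 active = compounds giving at least 50% protection of heart cells from peroxide-induced death in the single-dose screen, raw or plate-pattern-corrected value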;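 note: 0% = DMSO wells with peroxide and 100% = DMSO wells without peroxide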
DDE Tn7 FP inh – disrupts Tn7 cyclic peptide binding to fibrin D-Dimer-E complex | FP displacement of FITC-Tn7 peptide from fibrin DD(E); 0% = median of compound wells per plate | inhibition, % at 8.3 µM | actives 0.13% (n = 370,000);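 active = inhibition above the mean of compounds falling within the control limits plus 3 SD of them, cut at about 14% in these data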;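 note: 0% = plate median of compound wells and 100% = 10 µM Aha-Tn7 peptide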
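Measure: % inhibition scaled between sample-field median and high-control FP; Test system: human fibrin DD(E); Quantity: 2 µM final DD(E) protein; Doses: one dose, 8.3 µM nominal; Schedule: compound with protein 10 min, then 3 h after probe, room temperature; Detection: fluorescence polarization; Medium: Tris buffer with calcium and detergent, pH 7.8.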
DAGLB inh – blocks human DAGLB lipase activity; AID 504411; actives 0.059% (n = 340,000); inhibition, % at 5.17 µM; HEK293T DAGLB membrane lysate, EnzChek fluorogenic substrate; Q8NCG7; in the data active = inhibition above about 34%;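 note: 0% = enzyme with vehicle and 100% = wells lacking enzyme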
MT1-MMP act inh – blocks activation of human MT1-MMP; P50281; GFP/RFP ratio change, % at 20 µM; actives 0.061% (n = 360,000); HT1080 RFP-PRO-GFP cells, GFP/RFP ratio fluorescence, overnight; percent of plate control window, DMSO zero;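 active = GFP/RFP ratio change of at least 30% with cell ATP level not reduced by more than half and red fluorescence within 50% of control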
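Assay system: HT1080 RFP-PRO-GFP cells | Dosing: 20 µM single dose, 1% DMSO | Incubation: Cells overnight before dosing, compound overnight, 37 °C, 5% CO2 | Evaluation: GFP/RFP fluorescence ratio | Control set: DMSO-only wells and HT1080 RFP-L50D-GFP cell wells as references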
Tn7 DDE conf – confirmation of inhibitors of Tn7 binding to human fibrin DD(E). shares compounds with DDE Tn7 FP inh. FP displacement of TRITC-Tn7 peptide from DD(E); 0% set at plate's compound-well median. inhibition, % at 8.3 µM. actives 5% (n = 460). AID 720628;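 active = inhibition above the campaign cutoff, the mean of compounds within control limits plus 3 SD, cut at about 14% in these data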;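 note: 100% = median FP of high control wells holding Aha-Tn7 inhibitor peptide; displacers lower polarization since freed probe rises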
DDE Tn7 FP ctr – counter-screen for inhibitors of Tn7 peptide binding to fibrin DD(E); shares compounds with DDE Tn7 FP inh; TRITC-Tn7 probe displacement, fluorescence polarization; inhibition, % at 8.3 µM; actives 3% (n = 460);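 active = inhibition above the cutoff, the mean of compounds lying between the control bounds plus 3 SD of those compounds, cut at about 17% in these data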;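 note: 0% = median of compound sample wells and 100% = excess unlabeled Aha-Tn7 peptide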
Starred values were filed as active, the others as inactive; . = no result shown.

SMILES	Tn6 DDE FP	H9c2 TAG inh	Cardio protect	DDE Tn7 FP inh	DAGLB inh	MT1-MMP act inh	Tn7 DDE conf	DDE Tn7 FP ctr
CCCCN(C)C(=O)CN1C(=O)C2CCCCN2C(=O)c2ccccc21 (centres undefined)	-1	.	.	5	.	.	.	.
O=C(NCCCc1ccccc1)[C@H](Cc1c[nH]c2ccccc12)NC1(C(=O)NCCc2c[nH]c3ccccc23)CCOCC1	3	.	.	1	.	.	.	.
COc1ccccc1N(C)S(=O)(=O)c1ccc(C(=O)OCC(=O)NCC(F)(F)F)cc1	-4	-1	1	14*	-2	-2	-2	-9
COC(=O)c1cc2occc2n1CC(=O)Nc1ccc(C)cc1C	1	.	4	14*	-1	-3	5	1
CC(COc1ccc(S(C)(=O)=O)cc1)CN1CCC(C(O)(c2ccccc2)c2ccccc2)CC1 (centres undefined)	4	.	.	-9	.	.	.	.
COc1ccc(C(C)(C)C)cc1NC(=O)c1cncc(Br)c1	5	1	-7	16*	-10	-3	1	-1
Cn1c(=O)c(NC2CCCCC2)c2c3c(cccc31)C(=O)c1ccccc1-2	-1	-63	13	19*	-272	-147	2	11
CCCCNC(=S)NCc1ccc2c(c1)cc(C)n2C	2	-10	-6	4	-1	4	.	.
COc1ccc(/C=C/C(=O)OCC(=O)NC(C)CCc2ccccc2)cc1OC (centres undefined)	7	-16	-5	14*	-2	2	1	-2
COCCN=C1N[C@@H](c2ccccc2)C(C(=O)OC)=C(C)N1Cc1ccccc1	4	1	-2	6	1	-2	.	.
COc1ccc(NC(=O)C[C@H]2C(=O)N(c3ccc(Br)cc3)C[C@@H]2c2ccc(OC)cc2)cc1	9	3	-6	14*	-3	-5	5	0
COc1ccccc1NC(=O)CSc1nnc(COc2ccccc2OC)n1C	0	-3	4	14*	1	-1	4	2
O=C(N/N=C/c1ccc(F)cc1)c1cc(-c2ccccn2)nc2ccccc12	7	-2	1	-4	0	-2	.	.
Cn1ccnc1CN1CCC[C@]2(CC[C@H](CCC#N)O2)C1	1	.	.	-1	.	.	.	.
COc1ccc(C(=O)CSc2nnc(-c3ccccn3)n2-c2ccccc2)cc1	-6	.	.	-5	.	.	.	.
C=CCOc1ccc(/C=C/C(=O)N2CCCN(S(=O)(=O)c3c(C)noc3C)CC2)cc1	8	-2	-3	15*	0	5	6	-2
O=C(N/N=C/c1cccc([N+](=O)[O-])c1)c1cccc2cc[nH]c12	-7	4	-5	5	-1	0	.	.
COc1cc(C)c(Cl)c(C)c1S(=O)(=O)NCc1ccc2c(c1)OCO2	3	-3	-9	16*	-4	4	-1	-6
C=C(O[C@H]1[C@H](O)CC=C(C(=O)O)[C@@H]1O)C(=O)O	-2	.	.	-3	.	.	.	.
COc1ccccc1N(CC(=O)NCCSCc1ccccc1)S(C)(=O)=O	2	.	-1	14*	-2	4	-2	-5
CN(C(=O)c1cccc(NC(=O)Cc2cccc(NC(=O)C3CCN(C(=O)C4CCCCC4)CC3)c2)c1)C1CC1	-4	5	-5	15*	-2	5	4	-5
C[C@H]1COc2cc(Br)ccc2S(=O)(=O)N1Cc1cn(CCC2OCCCO2)nn1	5	.	.	-2	.	.	.	.
CCN1CCN(c2nn3c(=O)c4ccccc4nc3c3ccccc23)CC1	5	7	38	4	-2	2	.	.
O=C(OCc1cn([C@@H]2CN(C(=O)C3CCCCC3)[C@@H](c3ccccc3)C[C@H]2O)nn1)c1ccccc1	0	-8	7	6	-2	-1	.	.
C=CCC(=O)NC1CCCc2c1cnn2-c1cc(F)cc(F)c1 (centres undefined)	5	13	1	15*	0	8	-6	-9
SMILES	Tn6 DDE FP	H9c2 TAG inh	Cardio protect	DDE Tn7 FP inh	DAGLB inh	MT1-MMP act inh	Tn7 DDE conf	DDE Tn7 FP ctr
O=C(C[C@H]1C[C@H](C(=O)N2CCOCC2)[C@@]2(CCC3CCCC3)c3[nH]c4cc(-c5ccco5)ccc4c3CCN2C1=O)NCCN1CCOCC1	1	21	5	-9	3	0	.	.
Cc1cccc(NC(=O)C2CCN(c3ncccn3)CC2)c1C	2	.	.	8	.	.	.	.
CC(=N\NC(=O)c1ccc([N+](=O)[O-])cc1)/C(=N/O)C(=O)Nc1ccccc1	-1	-12	18	16*	3	-1	1	1
CC1(C)Oc2cc(N)c([N+](=O)[O-])cc2O1	-6	-4	18	-6	-1	11	.	.
CCCN(C(=O)COC(=O)COc1c(C)cccc1C)c1c(N)n(Cc2ccccc2)c(=O)[nH]c1=O	-7	8	0	14*	1	3	0	-3
COC(=O)C1CN(C2CC2)CCS(=O)(=O)N1Cc1cn(Cc2ccc(OC)cc2)nn1 (centres undefined)	8	.	.	-1	.	.	.	.
COc1ccc(OC)c(/C=C/C(=O)OCC(=O)Nc2nnc(-c3ccccc3)o2)c1	1	-11	21	14*	1	0	7	1
CCc1ccc(C(C#N)=CC=Cc2ccccc2)cc1	2	8	-9	5	-14	-1	.	.
C[C@@H]1CCN(C2CC2)S(=O)(=O)c2c(cccc2N2CC[C@@H](O)C2)O1	1	.	.	9	.	.	.	.
COc1ccc(-c2csc(NC(=O)CN3C(=O)C4CC=CCC4C3=O)n2)cc1OC (centres undefined)	-12	8	6	0	1	2	.	.
CCN1C(=O)[C@H]2[C@@H](c3ccc(C)cc3)N3C(=O)N(c4ccc(OC)cc4)C(=O)[C@@]3(C)[C@H]2C1=O	1	-6	5	16*	3	-5	-7	-13
CC1CCN(C(=O)COC(=O)c2n[nH]c3ccccc23)CC1	2	.	-20	-1	-2	-1	.	.
Nc1ncnc2c1ncn2[C@@H]1O[C@H](CNCc2ccccc2)[C@@H](O)[C@H]1O	.	-9	14	.	-1	-1	.	.
CC(=O)Nc1ccc(NC(=O)CCCCCN2C(=O)c3ccccc3C2=O)cc1	3	.	1	14*	-5	2	-5	-5
CC(C)CCN1C(=O)c2cccc3c(N)ccc(c23)C1=O	8	-52	5	49*	-233	-124	8	-1
O=C(c1oc2ccccc2c1N1CCCCC1)N1CCCCC1	6	.	3	15*	1	-5	-6	-10
O=C1CCC/C(=N/NC(=O)c2sc3ccccc3c2Cl)C1	-2	-5	5	44*	-14	-136	-5	-5

Screening data from PubChem.
